From ChEMBL document CHEMBL2040739, “Effect of phosphodiesterase 7 (PDE7) inhibitors in experimental autoimmune encephalomyelitis mice. Discovery of a new chemically diverse family of compounds” (J Med Chem, 2012)
Blank lines part the entries; values can stand above or below the compound they belong to. Activity calls are given as the source filed them. No cut-off for these calls is given here.

Experiments:
[1] = target: T1, High affinity 3',5'-cyclic-AMP phosphodiesterase 7A (Homo sapiens, UniProt Q13946); test: Inhibition of human recombinant PDE7A1-mediated [3H]cAMP hydrolysis at 10 uM after 20 mins by scintillation proximity assay
How it was run: (§1)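 Scintillation proximity assay with human recombinant full-length enzyme: PDE7A1 or PDE3A at 0.02 unit, or PDE7B at 0.5 unit. Enzyme incubated with 5 nCi [3H]cAMP for 20 min at 30 °C. SPA beads added, shaken 1 h at room temperature, then settled 30 min before counting. Single-point screens at 10 μM run in duplicate. IC50 from a sigmoidal dose−response fit.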

[2] = target: T1, High affinity 3',5'-cyclic-AMP phosphodiesterase 7A; test: Inhibition of human recombinant PDE7A1-mediated [3H]cAMP hydrolysis after 20 mins by scintillation proximity assay; how it was run: as §1
Microglia [3] = test: Antiinflammatory activity in rat microglia cells assessed as inhibition of LPS-induced nitrite production at 30 uM incubated for 1 hr prior to LPS-challenge measured after 24 hrs by Griess method; assay type: functional, cell-based
How it was run: (§2)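 Glial cells from neonatal rat cerebral cortex; microglia and astrocytes separated by shaking and cultured 1 week. Purity >98% by OX42 and GFAP staining. Microglia kept with 10 ng/mL GM-CSF. Cells given compound for 1 h, then LPS (10 μg/mL) for 24 h. Nitrite in the supernatant measured by Griess reaction at 492/540 nm. Mean ± SD of six replications in three experiments.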

Astrocyte [4] = test: Antiinflammatory activity in rat astrocytes assessed as inhibition of LPS-induced nitrite production at 30 uM incubated for 1 hr prior to LPS-challenge measured after 24 hrs by Griess method; assay type: functional, cell-based; how it was run: as §2
[5] = target: T2, High affinity 3',5'-cyclic-AMP phosphodiesterase 7A (Mus musculus) (UniProt P70453); test: Inhibition of PDE7A1 in mouse RAW cells assessed as increase in cAMP level at 10 to 30 uM after 60 mins by enzyme immunoassay; assay type: cell-based
T2 sequence (whole entry): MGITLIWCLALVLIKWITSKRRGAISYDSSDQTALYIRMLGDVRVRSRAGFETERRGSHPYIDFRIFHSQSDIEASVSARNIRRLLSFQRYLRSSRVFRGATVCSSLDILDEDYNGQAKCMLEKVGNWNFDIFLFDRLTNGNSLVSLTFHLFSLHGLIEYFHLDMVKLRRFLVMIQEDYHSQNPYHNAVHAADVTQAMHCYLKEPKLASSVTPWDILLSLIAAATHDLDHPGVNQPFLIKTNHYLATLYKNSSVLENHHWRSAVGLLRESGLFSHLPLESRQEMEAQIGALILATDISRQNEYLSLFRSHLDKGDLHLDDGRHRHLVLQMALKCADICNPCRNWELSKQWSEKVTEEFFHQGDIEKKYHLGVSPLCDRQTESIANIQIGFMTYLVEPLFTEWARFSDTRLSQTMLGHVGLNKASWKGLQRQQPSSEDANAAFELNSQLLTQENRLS
How it was run: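 RAW cells seeded at 3 × 10^4 per well and incubated overnight. Compound added for 60 min at 10 or 30 μM. Intracellular cAMP quantified by enzyme immunoassay kit.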

[6] = target: T1, High affinity 3',5'-cyclic-AMP phosphodiesterase 7A; test: Inhibition of PDE7A1
[7] = Cytotoxicity against rat microglia cells at 5 to 10 uM after 16 hrs by MTT assay; assay type: cell-based
How it was run: (§3)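 Primary neonatal rat cortical astrocytes or microglia, after 1 week in culture, exposed to compound for 16 h. MTT at 0.5 mg/mL for 4 h, then solubilized in 10% SDS/0.01 M HCl for 12 h in the dark. Absorbance read at 595 nm. Six replications in three experiments.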

[8] = Cytotoxicity against rat astrocytes at 5 to 10 uM after 16 hrs by MTT assay; assay type: cell-based; conditions: astrocyte; how it was run: as §3
Microglia [9] = test: Antiinflammatory activity in rat microglia cells assessed as inhibition of LPS-induced nitrite production at 5 to 10 uM incubated for 1 hr prior to LPS-challenge measured after 24 hrs by Griess method; assay type: functional, cell-based; how it was run: as §2
Astrocyte [10] = test: Antiinflammatory activity in rat astrocytes assessed as inhibition of LPS-induced nitrite production at 5 to 10 uM incubated for 1 hr prior to LPS-challenge measured after 24 hrs by Griess method; assay type: functional, cell-based; how it was run: as §2
[11] = target: T3, cGMP-inhibited 3',5'-cyclic phosphodiesterase 3A (Homo sapiens, UniProt Q14432); test: Inhibition of human recombinant PDE3A-mediated [3H]cAMP hydrolysis at 10 uM after 20 mins by scintillation proximity assay; how it was run: as §1
[12] = target: T3, cGMP-inhibited 3',5'-cyclic phosphodiesterase 3A; test: Inhibition of human recombinant PDE3A-mediated [3H]cAMP hydrolysis after 20 mins by scintillation proximity assay; how it was run: as §1
Homo sapiens = organism: Homo sapiens; test: Selectivity index, ratio of IC50 for human recombinant PDE7A1 to IC50 for human recombinant PDE3A
How it was run: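 Ratio of IC50 values for PDE7A1 and PDE3A, each obtained by scintillation proximity assay with [3H]cAMP for 20 min at 30 °C.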

T3 sequence (Q14432 whole entry): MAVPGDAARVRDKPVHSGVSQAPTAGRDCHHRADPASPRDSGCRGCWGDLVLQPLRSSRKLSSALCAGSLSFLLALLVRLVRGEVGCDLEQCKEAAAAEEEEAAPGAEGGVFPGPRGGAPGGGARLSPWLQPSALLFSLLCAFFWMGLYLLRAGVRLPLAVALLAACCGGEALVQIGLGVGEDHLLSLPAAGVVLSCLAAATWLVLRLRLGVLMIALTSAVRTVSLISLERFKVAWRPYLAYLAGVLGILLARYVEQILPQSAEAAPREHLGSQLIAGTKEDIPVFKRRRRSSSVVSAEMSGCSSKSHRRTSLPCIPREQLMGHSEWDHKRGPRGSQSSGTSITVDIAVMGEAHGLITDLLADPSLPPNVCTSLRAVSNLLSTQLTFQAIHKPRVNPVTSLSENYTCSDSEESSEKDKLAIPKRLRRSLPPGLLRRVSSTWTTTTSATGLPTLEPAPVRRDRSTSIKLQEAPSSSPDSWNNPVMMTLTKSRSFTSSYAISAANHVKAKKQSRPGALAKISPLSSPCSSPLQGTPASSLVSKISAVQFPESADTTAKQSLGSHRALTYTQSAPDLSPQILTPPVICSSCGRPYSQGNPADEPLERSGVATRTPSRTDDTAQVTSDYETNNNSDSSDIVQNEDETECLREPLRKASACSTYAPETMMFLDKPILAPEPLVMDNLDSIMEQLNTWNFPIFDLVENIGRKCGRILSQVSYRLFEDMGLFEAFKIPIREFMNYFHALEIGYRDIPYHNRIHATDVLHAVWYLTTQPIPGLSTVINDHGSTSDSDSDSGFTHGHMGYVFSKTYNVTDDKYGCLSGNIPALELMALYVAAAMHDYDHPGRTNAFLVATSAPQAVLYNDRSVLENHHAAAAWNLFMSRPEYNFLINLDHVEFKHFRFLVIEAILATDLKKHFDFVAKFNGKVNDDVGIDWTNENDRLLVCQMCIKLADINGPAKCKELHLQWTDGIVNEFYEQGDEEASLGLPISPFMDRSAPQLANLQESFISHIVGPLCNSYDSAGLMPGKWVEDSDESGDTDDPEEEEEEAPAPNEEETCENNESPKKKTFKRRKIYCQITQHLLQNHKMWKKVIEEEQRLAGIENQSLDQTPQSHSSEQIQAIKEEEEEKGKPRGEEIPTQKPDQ
T1 sequence (Q13946 whole entry): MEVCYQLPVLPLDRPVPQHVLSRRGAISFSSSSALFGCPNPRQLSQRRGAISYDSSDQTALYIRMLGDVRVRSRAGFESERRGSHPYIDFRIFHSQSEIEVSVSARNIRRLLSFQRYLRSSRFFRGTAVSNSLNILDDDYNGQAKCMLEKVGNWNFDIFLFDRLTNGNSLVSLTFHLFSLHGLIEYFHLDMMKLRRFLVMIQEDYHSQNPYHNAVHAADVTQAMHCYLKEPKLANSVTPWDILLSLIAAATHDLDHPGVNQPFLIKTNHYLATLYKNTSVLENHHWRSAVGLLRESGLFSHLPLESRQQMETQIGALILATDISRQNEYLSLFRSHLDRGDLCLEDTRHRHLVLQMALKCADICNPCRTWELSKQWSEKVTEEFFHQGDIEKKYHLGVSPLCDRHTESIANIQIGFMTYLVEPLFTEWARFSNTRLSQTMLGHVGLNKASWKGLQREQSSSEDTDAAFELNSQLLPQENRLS

SMILES: Cc1ccc([N+](=O)[O-])cc1S(=O)(=O)N(C)C
IC50 [2]: 0.09 µM
Activity (Microglia [3]): Active
Activity (Astrocyte [4]): Active
inhibition [5]: Active

SMILES: COc1ccc(COC(=O)c2ccc(-c3ccc(Cl)cc3[N+](=O)[O-])o2)cc1
inhibition [1]: 41.6%

SMILES: COc1ccc(COC(=O)c2ccc(-c3ccccc3)o2)cc1
inhibition [1]: 44.8%

SMILES: COc1cc(COC(=O)c2ccc(-c3ccc([N+](=O)[O-])cc3)o2)cc(OC)c1OC
inhibition [1]: 48%
IC50 [2]: 14.1 µM
Activity [7]: Non-toxic
Activity [8]: Non-toxic
Activity (Microglia [9]): Active
Activity (Astrocyte [10]): Active
inhibition [11]: 57.1%
IC50 [12]: 3.4 µM
Ratio IC50 (Homo sapiens): 4.15

SMILES: CCOC(=O)c1sc(NC(=O)C(CC)OC(=O)C(CC(C)C)NC(=O)c2ccccc2)nc1C (configuration not stated)
IC50 [6]: 0.86 µM

SMILES: COc1cc(COC(=O)c2ccco2)cc(OC)c1OC
inhibition [1]: 10%

SMILES: COc1ccc(C2CNC(=O)C2)cc1OC1CCCC1 (configuration not stated)
Activity (Microglia [3]): Active
Activity (Astrocyte [4]): Active

Now from value to compound, other results behind:

inhibition [1]: 29.2%
SMILES: CCOc1cc(COC(=O)c2ccc(-c3ccc([N+](=O)[O-])cc3)o2)cc(OCC)c1OCC

IC50 [6]: 0.58 µM
inhibition [1]: 29%
SMILES: CCOc1cc(C(=O)OCc2ccc(-c3ccc([N+](=O)[O-])cc3C)o2)cc(OCC)c1OCC

inhibition [1]: 48.8%
IC50 [2]: 12.3 µM
inhibition [11]: 3%
IC50 [12]: 104 µM
Ratio IC50 (Homo sapiens): 0.12
SMILES: CCOc1cc(C(=O)OCc2ccc(-c3ccccc3)o2)cc(OCC)c1OCC
Activity [7]: Non-toxic
Activity [8]: Non-toxic
Activity (Microglia [9]): Active
Activity (Astrocyte [10]): Active

inhibition [1]: 30.7%
SMILES: COc1cc(COC(=O)c2ccc(-c3ccc(C)cc3)o2)cc(OC)c1OC

inhibition [1]: 8%
SMILES: COc1cc(COC(=O)c2ccc(-c3cc(C(F)(F)F)ccc3Cl)o2)cc(OC)c1OC

inhibition [1]: 39.9%
SMILES: CCOc1cc(C(=O)OCc2ccc(-c3ccc([N+](=O)[O-])cc3)o2)cc(OCC)c1OCC

inhibition [1]: 30.8%
SMILES: CCOc1cc(COC(=O)c2ccc(-c3ccccc3)o2)cc(OCC)c1OCC

inhibition [1]: 16.4%
SMILES: CCOc1cc(C(=O)OCc2ccc(-c3ccc(C)cc3)o2)cc(OCC)c1OCC

inhibition [1]: 3.7%
SMILES: CCOc1cc(C(=O)OCc2ccc(-c3ccc(Cl)cc3Cl)o2)cc(OCC)c1OCC
